# Screens as filed in PubChem.
# An excerpt weighted towards active compounds, which were near 1.4% of everything screened.
# MOR-DOR ag: OPRM1-OPRD1 heterodimerization agonism. activation, % at 9.3 µM. 340,000 tested, 0.3% active. cells, luminescence. P35372+P41143. AID 504326; in the data active = activation above about 18%;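 note: 0% = vehicle-treated cells and 100% = reference agonist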
# OPRM1-OPRD1 inv: inverse agonists of human mu-delta opioid receptor heterodimerization. P35372+P41143. cell-based MOR-DOR heterodimer luminescence, inverse agonism. inhibition, % at 9.3 µM. 340,000 tested, 0.21% active; in the data active = inhibition above about 22%, passing the limit was not always enough;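 note: 0% = cells with DMSO and 100% = wells without cells with DMSO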
# Hep lipid drop: hepatic lipid droplet formation modulation. inhibition, % at 6.5 µM. AID 1656. 240,000 tested, 0.4% active. AML12 mouse hepatocytes, oleate lipid droplets, BODIPY imaging;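 active = lipid droplet intensity inhibited by at least 50%, with more than 500 cells counted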
#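 Material – mouse AML12 hepatocyte cell line, fixed after treatment · Compound dosing – one dose, 6.5 µM compound · Times – compound with oleate, overnight · Measured by – Image-based BODIPY and DAPI two-channel analysis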
# HTR5A inv ag: inverse agonist of human HTR5A in OPRM1-OPRD1 counter-screen | HTR5A cell line, luminescence, inverse agonism | inhibition, % at 9.3 µM | 340,000 tested, 0.083% active | P47898; in the data active = inhibition mostly above about 23%, no sharp cut-off; inactive = mostly below about 18%;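 note: 0% = cells with DMSO and 100% = no-cell wells with DMSO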
# Target sequence (P47898 whole entry, looked up): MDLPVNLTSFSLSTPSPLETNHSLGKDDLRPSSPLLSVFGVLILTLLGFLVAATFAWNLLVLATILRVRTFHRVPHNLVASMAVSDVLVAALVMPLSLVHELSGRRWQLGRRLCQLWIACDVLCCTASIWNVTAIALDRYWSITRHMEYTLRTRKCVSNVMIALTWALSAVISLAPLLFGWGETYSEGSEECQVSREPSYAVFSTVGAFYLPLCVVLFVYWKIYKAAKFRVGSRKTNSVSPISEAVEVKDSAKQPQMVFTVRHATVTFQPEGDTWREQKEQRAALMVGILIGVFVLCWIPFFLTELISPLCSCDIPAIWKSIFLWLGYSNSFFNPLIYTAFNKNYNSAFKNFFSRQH
# HTR5A ag: counter-screen for OPRM1-OPRD1 agonists: human HTR5A agonism; P47898; HTR5A agonist assay, luminescence, cell-based; activation, % at 9.3 µM; 340,000 tested, 0.61% active; in the data active = activation mostly above about 9.5%, no sharp cut-off; inactive = mostly below about 7.6%;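 note: 0% = cells with vehicle only and 100% = reference agonist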
# Hep lipid conf: hepatic lipid droplet formation inhibition, confirmed; AML12 mouse hepatocytes, BODIPY lipid droplet imaging; droplets induced with 100 µM oleic acid; inhibition, % at 5.2 µM; 870 tested, 65% active; AID 463183; shares compounds with Hep lipid drop;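 active = inhibition of lipid droplet metric at least 50%, with more than 300 cells in each of four replicates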;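 note: plate controls were DMSO with oleic acid for no effect and 5 µM Triacsin-C for full effect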
# AML12 tox img: toxic to AML12 mouse hepatocytes in counter-screen; shares compounds with Hep lipid drop; DAPI nuclear morphology cytotoxicity imaging; active compounds read high; cells fed 100 µM oleate overnight; z-score at 5 µM; 870 tested, 3% active; AID 463200; in the data active = z-score above about 6.3;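 note: compound exposure lasted overnight at 37 °C before fixation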
# AML12 tox ATP: AML12 hepatocyte cytotoxicity, confirmed | 530 tested, under 10 active | AML12 mouse hepatocyte viability, ATP luminescence; cells loaded with 100 µM oleic acid | AID 463219 | cytotoxicity, % at 50 µM | shares compounds with Hep lipid drop;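 active = cytotoxicity above 50% in each of four replicates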;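 note: compound exposure lasted overnight at 37 °C before the ATP read; 0% = DMSO-treated cells and 100% = wells with no cells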
# * marks the source's active call; other numbers are inactive results; . = no result shown.
SMILES,MOR-DOR ag,OPRM1-OPRD1 inv,Hep lipid drop,HTR5A inv ag,HTR5A ag,Hep lipid conf,AML12 tox img,AML12 tox ATP
O=C(Cn1c(-c2ccccc2)c[n+]2ccsc12)c1ccccc1,0,-3,9,28,2,.,.,.
O=C(CSc1ccc2nnc(-c3cccnc3)n2n1)Nc1ccccc1C(F)(F)F,-3,17,15,-26,1,.,.,.
Cc1ccc(S(=O)(=O)N(Cc2cc3ccccc3[nH]c2=O)c2cccc(C)c2)cc1,-1,7,3,-22,7,.,.,.
CN(C)c1nc(N/N=C/c2c[nH]c3ccccc23)nc(N2CCOCC2)n1,4,-20,131*,-33,10,86*,22*,.
CN(C(=O)Cn1nnc2ccccc2c1=O)C1CCCCC1,2,-14,-1,14,-5,.,.,.
CC(=O)NC(CC(=O)N1CCCC1)c1ccccc1 (stereo not given),-3,16,8,-11,5,.,.,.
CN(C)S(=O)(=O)c1cccc(C(=O)NCCNC(=O)c2cccc(S(=O)(=O)N(C)C)c2)c1,-3,13,6,-6,2,.,.,.
COc1ccc(N(CC(=O)NCCSc2ccccn2)S(=O)(=O)c2ccccc2)cc1Cl,-2,12,-41,-3,4,.,.,.
CC(=O)CSc1nc2ccc(Nc3nc(N4CCOCC4)nc(N4CCOCC4)n3)cc2s1,-3,15,-12,1,0,.,.,.
CCC(C)(C)NC(=O)C(c1ccc(OC)cc1)N(Cc1ccc(OC)cc1)C(=O)CCC(=O)Nc1cc(C)on1 (stereo not given),-2,14,17,-8,-2,.,.,.
CCCOc1nc2c(c(=O)n(C)c(=O)n2C)n1Cc1cccc2ccccc12,7,-39,.,12,-2,.,.,.
CCOCCn1c(SCc2ccc(F)cc2)nc2c1c(=O)[nH]c(=O)n2C,-3,15,.,-15,6,.,.,.
CCCC(=O)Nc1cccc(C(=O)Nc2ccccc2OCC)c1,.,.,73*,.,.,99*,0.64,.
CCC(C)(C)NC(=O)C(c1ccc(OC)cc1)N(Cc1ccccc1)C(=O)CCC(=O)Nc1cc(C)on1 (stereo not given),-2,9,54*,-11,4,92*,-0.42,9
Cc1ccc2cc(CN(Cc3ccc(F)cc3)Cc3nnnn3C3CCCC3)c(=O)[nH]c2c1,5,-32,-43,7,-3,.,.,.
CC(C)C(=O)NCCc1c[nH]c2ccccc12,-3,11,2,-68,0,.,.,.
O=C(Nc1nc(-c2ccc(-c3ccccc3)cc2)cs1)C1CCCO1 (stereo not given),4,-21,61*,-14,7,102*,0.32,9
COc1ccc(CNC(=O)C2CCCN(C(=O)Nc3ccccc3OC)C2)cc1 (stereo not given),-3,18,81*,3,-1,99*,-0.73,10
Cc1ccccc1-n1c(=O)n(Cc2ccccc2)c(=O)c2[nH]cnc21,-4,19,3,3,-8,.,.,.
COCCN(C(=O)COC(=O)CCCc1c[nH]c2ccccc12)c1c(N)n(Cc2ccccc2)c(=O)[nH]c1=O,-2,7,.,6,-2,.,.,.
COc1ccc(C(C(=O)NC(C)(C)C)N(CCC(C)C)C(=O)CCC(=O)Nc2cc(C)on2)cc1 (stereo not given),-2,11,114*,-19,7,108*,-0.014,10
CC(=O)OCC(=O)[C@@]1(O)CC[C@H]2[C@@H]3CCC4=CC(=O)CC[C@]4(C)[C@H]3[C@@H](O)C[C@@]21C,-3,14,50*,5,-1,24,0.65,.
Cc1[nH]n(-c2ccccc2)c(=O)c1N=Nc1cccc(Cl)c1,-2,8,64*,6,-2,101*,-0.057,0
CN(C)/C=N/n1cnc2ccccc2c1=O,-3,18,61*,1,1,-24,-0.36,.
COc1ccc(Cl)cc1NC(=O)CCNC(=O)OCc1ccccc1,-1,7,63*,6,-2,100*,0.064,2
OCC[C@@H]1C[C@H](O)[C@@H](O)[C@]2(Cc3ccccc3O2)O1,-2,14,62*,-4,-1,45,0.083,.
